Source: PubChem
PMI activator: increases human mannose-6-phosphate isomerase activity. purified human PMI, coupled resazurin fluorescence, 20 min; hits give high values; 1 = vehicle control, 0 substrate-free wells. activation factor at 20 µM. 0.005% of 190,000 active. AID 1214;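 active = activation factor of 2 or more at 20 µM, relative to plate controls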
Target sequence (P34949 whole entry, looked up): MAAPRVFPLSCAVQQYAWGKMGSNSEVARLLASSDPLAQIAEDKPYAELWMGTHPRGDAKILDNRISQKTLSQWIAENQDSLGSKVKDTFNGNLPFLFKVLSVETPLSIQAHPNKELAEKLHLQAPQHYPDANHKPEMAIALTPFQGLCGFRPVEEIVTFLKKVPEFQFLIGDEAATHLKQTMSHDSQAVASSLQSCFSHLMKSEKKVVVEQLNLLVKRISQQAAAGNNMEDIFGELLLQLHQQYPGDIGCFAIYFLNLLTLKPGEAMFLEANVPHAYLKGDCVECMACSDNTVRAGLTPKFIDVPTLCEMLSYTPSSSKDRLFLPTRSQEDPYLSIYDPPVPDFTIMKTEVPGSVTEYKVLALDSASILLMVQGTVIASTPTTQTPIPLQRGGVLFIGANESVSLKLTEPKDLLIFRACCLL
Diaph inh CS: inhibits diaphorase or chemically oxidizes, flagging diaphorase assay artifacts; diaphorase resazurin-to-resorufin fluorescence, NADH, 16 min; bacterial (C. kluyveri) enzyme, not human; inhibition, % at 20 µM; 0.69% of 190,000 active;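 active = primary screen inhibition at 20 µM above a set limit, cut at about 50% in these data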;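 note: plate controls were DMSO with full reaction for no effect and wells lacking NADH for full effect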
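System: Bacterial diaphorase enzyme (C. kluyveri) | Incubation: 16-min room-temperature incubation before reading | Benchmarks: No-NADH positive control and DMSO neutral control | Measured by: Resorufin fluorescence 544/590 nm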
G6PDH CS: inhibits Leuconostoc G6PDH, flagging false hits in G6PDH-based assays | AID 1020 | inhibition, % at 5 µM | 0.12% of 200,000 active | Purified L. mesenteroides G6PDH, diaphorase/resazurin coupled fluorescence, 45 min; in the data active = inhibition above about 50%
PMI act hi M6P: increases human PMI activity with near-saturating mannose 6-phosphate | P34949 | coupled PMI enzyme assay, resazurin fluorescence, 20 min; hits give high values; 1 = untreated enzyme, 0 = substrate-free blank | activation factor at 20 µM | 0.34% of 190,000 active;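 active = activation factor of 2 or more at 20 µM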
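Test system: human phosphomannose isomerase with PGI, G6PDH, diaphorase coupling enzymes; Amount: PMI at 15 ng/mL final; Reagent: Mannose-6-phosphate 1.0 mM (near-saturating) plus 0.22 mM NADP+; Timing: 20 min, room temperature; Technique: resorufin fluorescence at Ex 544/Em 590 nm; Dosing: 20 µM single dose.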
Redox H2O2 prof: compounds producing H2O2 with reducing agent – biochemical, NIH compound library profiling, artefact control for MLSCN library redox annotation, primary screen; activation, % at 10 µM; DTT-dependent redox cycling H2O2, phenol red/HRP absorbance; 100% = 100 µM peroxide control, 0% = buffer; 0.03% of 200,000 active;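 active = activation of at least 50% relative to the plate's high and low controls in the primary single-dose screen; inactive = activation below 50%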;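 note: compound incubated with DTT at 0.8 mM final as the reducing agent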
Diaphorase act: diaphorase activation or chemical reduction counter-screen; AID 1229; activation factor at 20 µM; Diaphorase/resazurin coupled assay, resorufin fluorescence, 16 min; hits give high values; 1 = vehicle wells, 0 = NADH-free wells; 0.005% of 190,000 active;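 active = diaphorase activity raised at least twofold by the compound at 20 µM; inactive = activation factor below 2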
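Material: purified diaphorase enzyme from Clostridium kluyveri / Medium: HEPES pH 7.4 buffer with MgCl2 and Tween 20 / Schedule: enzyme reaction of 16 min at room temperature / Measured by: resorufin fluorescence, excitation 544 nm, emission 590 nm / Evaluation: rise in resorufin formation, marking diaphorase activation or chemical reduction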
Numbers without * were called inactive; / = not tested or not shown. An excerpt weighted towards active compounds, which were near 1.1% of everything screened.

SMILES	PMI activator	Diaph inh CS	G6PDH CS	PMI act hi M6P	Redox H2O2 prof	Diaphorase act
CCOC(=O)c1cc(CC)sc1/N=C/c1c(O)[nH]c(=S)[nH]c1=O	1.4	1	-8	1.8	0	1
Cc1ccc(N/N=C/c2c(O)n(-c3ccccc3)c(=O)[nH]c2=O)cc1	1.6	18	6	2.5*	0	0.8
COc1ccc(/C=C2/C(=O)NC(=S)N(C3CC3)C2=O)cc1CN1C(=O)c2ccccc2C1=O	1.6	14	-10	2*	0	0.9
O=C1NC(=S)N(Cc2ccco2)C(=O)/C1=C\c1cccs1	1.3	90*	17	1.2	-1	0.1
COCCNCCOc1ccc(C(C)(C)c2ccccc2)cc1	0.9	9	12	1	0	0.9
Oc1cc2c(cc1O)[C@H]1c3ccccc3CN[C@@H]1CC2	0.5	65*	31	0.8	/	0.4
Cc1oc(-c2ccc(F)cc2F)nc1CN1C[C@@H]2C[C@@H](C1)c1cccc(=O)n1C2	1	-13	10	1	-1	1.1
Oc1ccc(/C=N/NP(=S)(c2ccccc2)c2ccccc2)cc1O	0.4	58*	15	0.4	-1	0.4
c1ccc(-c2ccc(-c3n(-c4ccccn4)c4ccccc4[n+]3-c3ccccn3)cc2)cc1	1.2	18	2	1	0	0.8
CCOc1cccc(OCC)c2c(C)[n+](CC3CCCO3)c(C)c1-2 (configuration not stated)	1.6	31	12	2*	1	0.7
C=C1N2CCC(CC2)C1(O)c1ccc(C)c(C)c1 (configuration not stated)	1.1	11	-7	1	0	0.9
CC1CN=C(NCCc2ccccc2)S1 (configuration not stated)	1	11	4	1	-1	0.9
Oc1ccccc1/C=N/NP(=S)(c1ccccc1)c1ccccc1	0.9	4	2	0.9	-1	1
O=C1NS(=O)c2cc([N+](=O)[O-])cc([N+](=O)[O-])c21 (configuration not stated)	1.6	5	13	2*	0	0.9
CC1CCN(CC(=O)c2ccccc2Cl)CC1	1.5	8	-8	2*	1	0.9
CC(=O)NC(Cc1ccc(N(CCCl)CCCl)cc1)C(=O)NC(CC(C)C)C(=O)O (configuration not stated)	1.7	2	10	2*	0	1
N#CC1=C(N)Oc2cc(O)ccc2C1c1ccc2c(c1)OCO2 (configuration not stated)	0.8	21	16	0.8	-1	0.8
C=C1N2CCC(CC2)C1(O)c1ccc(C)cc1 (configuration not stated)	1.6	7	2	2.1*	0	0.9
CCN(C(C)=O)c1cccc(-c2ccnc3c(C#N)cnn23)c1	0.9	1	10	1	/	1
O=C1C=Cc2ccccc2C1=O	0.2	78*	62*	0.2	2	0.2
O=c1c2ccccc2nc(/C=C/c2ccc(O)cc2)n1-c1cccc(O)c1	0.9	14	5	0.8	0	0.9
O=C(O)CCn1cc(C=C2C(=O)NC(=S)NC2=O)c(-c2ccccc2)n1	0.4	23	13	1.1	-1	0.8
CSc1nc(N2CCN(C)CC2)c2ccccc2n1	0.9	57*	7	0.9	-1	0.4
O=C(O)c1cccc2c1NC(C(=O)O)C1CC(Sc3ccccc3[N+](=O)[O-])C(Cl)C21 (configuration not stated)	1.2	93*	1	1.3	12	0.1
CC(=O)c1c(C)n(C2CCCCC2)c2ccc(O)cc12	0.9	50*	9	0.8	1	0.5
SMILES	PMI activator	Diaph inh CS	G6PDH CS	PMI act hi M6P	Redox H2O2 prof	Diaphorase act
CCOC(=O)c1cc(CC)sc1/N=C/C1C(=O)NC(=S)NC1=O	1.8	13	6	2.3*	-1	0.9
Cc1ccc(/C=C2\C(=O)NC(=S)N(c3ccccc3F)C2=O)s1	1.2	14	-1	1.6	0	0.9
CCC(C)N1C(=O)NC(=O)C2(Cc3c(ccc4ccccc34)N(C)C2)C1=O (configuration not stated)	1.1	74*	41	0.3	0	0.3
Brc1ccc2[nH]cc(/C=N/N3CCCCC3)c2c1	0.9	24	2	0.8	0	0.8
O=C1NC(=O)[C@]2(Cc3ccccc3N3CCN(c4ccccc4)CC32)C(=O)N1Cc1ccccc1 (some centres not stated)	1.6	19	5	2.1*	0	0.8
CCN(CC)P(=O)(NC(=O)c1cccn1C)N(CC)CC	1.2	-4	-3	1.1	0	1
COc1cccc(-n2c(/C=C/c3ccc(O)c(O)c3)nc3ccccc3c2=O)c1	0.4	69*	26	0.9	-1	0.3
COc1ccc2c(c1)CC1(CN2C)C(=O)NC(=O)N(CCc2ccccc2)C1=O (configuration not stated)	1	37	7	0.7	1	0.6
COc1ccc(/C=C2/C(=O)NC(=O)N(C3CCCCC3)C2=O)cc1CSc1ccccn1	1	-8	2	1.2	1	1.1
O=C(c1ccc(Cl)cc1)C1CCCN(Cc2ccc3nonc3c2)C1 (configuration not stated)	0.9	8	8	0.9	-1	0.9
O=C(O)CCn1cc(C=C2C(=O)NC(=S)NC2=O)c(-c2cc3ccccc3oc2=O)n1	1.3	9	7	2.3*	-1	0.9
COc1ccc(CCNC(=O)c2c(N)n(CCN3CCOCC3)c3nc4ccccc4nc23)cc1OC	1	51*	2	1	2	0.5
Cc1ccc(/C=C2\C(=O)NC(=S)N(c3ccc(F)cc3)C2=O)s1	1.6	3	3	2.1*	0	1
C=CCn1c(O)c(/C=N/NC(=O)CCCC)c(=O)[nH]c1=S	0.8	40	7	0.8	-1	0.6
CC(=O)c1ccc2c(c1)C1C(Cl)C(Sc3ccccc3[N+](=O)[O-])CC1C(C(=O)O)N2 (configuration not stated)	1.1	66*	-14	1.5	3	0.3
O=C1NC(=O)C(CCc2ccncc2)(CCc2ccncc2)C(=O)N1Cc1ccccc1	0.9	9	12	1	-1	0.9
CN1CCN(c2nc(Cl)ncc2F)CC1	1	3	8	0.9	-1	1
